pEC50, pIC50: −log10 of the molar value.
Key:
Assay type in all cases: functional; call rule not given here
[1] = target: T1, Metabotropic glutamate receptor 6 (Rattus norvegicus, UniProt P35349); experiment: Effective concentration for agonistic activity at Metabotropic glutamate receptor 6; Not active
[2] = target: T2, Metabotropic glutamate receptor 3 (Rattus norvegicus, UniProt P31422); experiment: Inhibitory concentration required for antagonistic activity at Metabotropic glutamate receptor 3
T2 sequence (P31422 whole entry): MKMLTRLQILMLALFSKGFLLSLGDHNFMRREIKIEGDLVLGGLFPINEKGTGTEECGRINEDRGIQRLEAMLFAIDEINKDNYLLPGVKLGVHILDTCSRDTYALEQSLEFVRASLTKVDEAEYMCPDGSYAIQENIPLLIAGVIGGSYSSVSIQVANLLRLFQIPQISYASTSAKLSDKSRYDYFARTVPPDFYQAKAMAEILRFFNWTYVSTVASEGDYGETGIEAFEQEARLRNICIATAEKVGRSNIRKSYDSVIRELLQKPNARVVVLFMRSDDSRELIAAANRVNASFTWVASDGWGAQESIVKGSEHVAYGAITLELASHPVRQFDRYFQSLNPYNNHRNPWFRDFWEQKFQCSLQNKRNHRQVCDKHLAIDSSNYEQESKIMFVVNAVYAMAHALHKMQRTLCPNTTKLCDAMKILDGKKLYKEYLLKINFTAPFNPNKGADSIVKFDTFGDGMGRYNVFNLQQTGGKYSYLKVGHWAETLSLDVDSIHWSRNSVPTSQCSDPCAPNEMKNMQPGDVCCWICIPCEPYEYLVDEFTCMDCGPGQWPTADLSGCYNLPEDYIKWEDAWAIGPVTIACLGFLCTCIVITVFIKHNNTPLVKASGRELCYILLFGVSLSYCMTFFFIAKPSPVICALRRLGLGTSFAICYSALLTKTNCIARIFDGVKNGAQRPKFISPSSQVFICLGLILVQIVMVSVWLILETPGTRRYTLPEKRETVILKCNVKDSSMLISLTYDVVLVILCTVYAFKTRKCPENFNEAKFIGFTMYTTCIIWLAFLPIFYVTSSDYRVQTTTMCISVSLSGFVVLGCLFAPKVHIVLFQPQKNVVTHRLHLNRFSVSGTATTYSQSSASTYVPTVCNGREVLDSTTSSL

[3] = target: T3, Metabotropic glutamate receptor 2 (Rattus norvegicus, UniProt P31421); experiment: Inhibitory concentration required for antagonistic activity at Metabotropic glutamate receptor 2
T3 sequence (P31421 whole entry): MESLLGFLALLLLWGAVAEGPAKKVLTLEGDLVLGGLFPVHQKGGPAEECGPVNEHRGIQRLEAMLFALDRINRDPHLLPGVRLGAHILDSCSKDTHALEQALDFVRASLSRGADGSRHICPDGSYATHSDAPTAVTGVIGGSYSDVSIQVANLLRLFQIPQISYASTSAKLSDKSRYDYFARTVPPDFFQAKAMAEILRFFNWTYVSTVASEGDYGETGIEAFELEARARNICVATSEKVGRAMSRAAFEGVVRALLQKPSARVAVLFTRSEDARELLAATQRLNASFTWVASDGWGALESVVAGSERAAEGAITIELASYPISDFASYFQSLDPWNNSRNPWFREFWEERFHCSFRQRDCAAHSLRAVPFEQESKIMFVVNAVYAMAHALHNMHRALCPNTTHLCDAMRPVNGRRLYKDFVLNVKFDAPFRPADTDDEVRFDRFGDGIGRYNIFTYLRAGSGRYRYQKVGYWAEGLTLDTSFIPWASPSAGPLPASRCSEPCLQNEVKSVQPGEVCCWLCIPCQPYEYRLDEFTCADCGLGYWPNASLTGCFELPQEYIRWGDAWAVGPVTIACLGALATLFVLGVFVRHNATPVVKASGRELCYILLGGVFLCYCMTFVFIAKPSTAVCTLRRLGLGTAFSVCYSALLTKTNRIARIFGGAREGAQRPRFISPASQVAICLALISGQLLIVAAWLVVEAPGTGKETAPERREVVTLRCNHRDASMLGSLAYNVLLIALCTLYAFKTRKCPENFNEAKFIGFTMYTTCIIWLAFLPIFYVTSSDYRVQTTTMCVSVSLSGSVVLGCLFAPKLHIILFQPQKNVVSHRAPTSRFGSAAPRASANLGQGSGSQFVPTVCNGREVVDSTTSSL
In short: (§1)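 Antagonism at mGluR2 stably expressed in CHO cells, tested against 2 μM glutamate and read as forskolin-induced cAMP formation. Dose-response curves; means ± SEM from at least three experiments run in triplicate.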

[4] = target: T3, Metabotropic glutamate receptor 2; experiment: Effective concentration required for agonistic activity at Metabotropic glutamate receptor 2
[5] = target: T2, Metabotropic glutamate receptor 3; experiment: Effective concentration required for agonistic activity at Metabotropic glutamate receptor 3
In short: (§2)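 Agonist activity at mGluR3, stably expressed in CHO cells together with a chimeric construct. Dose-response curves; means ± SEM from at least three experiments run in triplicate.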

[6] = target: T2, Metabotropic glutamate receptor 3; experiment: Inhibitory concentration required for antagonistic activity at Metabotropic glutamate receptor 3; Not active
[7] = target: T2, Metabotropic glutamate receptor 3; experiment: Effective concentration required for agonistic activity at Metabotropic glutamate receptor 3; Not active; in short: as §2
[8] = target: T1, Metabotropic glutamate receptor 6; experiment: Effective concentration required for agonistic activity at Metabotropic glutamate receptor 6
[9] = target: T3, Metabotropic glutamate receptor 2; experiment: Effective concentration required for partial agonistic activity at Metabotropic glutamate receptor 2; Partial agonist
[10] = target: T1, Metabotropic glutamate receptor 6; experiment: Effective concentration required for partial agonistic activity at Metabotropic glutamate receptor 6; Partial agonist
[11] = target: T2, Metabotropic glutamate receptor 3; experiment: Effective concentration required for partial agonistic activity at Metabotropic glutamate receptor 3; Partial agonist; in short: as §2
[12] = target: T3, Metabotropic glutamate receptor 2; experiment: Inhibitory concentration required for antagonistic activity at Metabotropic glutamate receptor 2; Not active; in short: as §1
[13] = target: T3, Metabotropic glutamate receptor 2; experiment: Effective concentration required for agonistic activity at Metabotropic glutamate receptor 2; Not active

T1 sequence (P35349 whole entry): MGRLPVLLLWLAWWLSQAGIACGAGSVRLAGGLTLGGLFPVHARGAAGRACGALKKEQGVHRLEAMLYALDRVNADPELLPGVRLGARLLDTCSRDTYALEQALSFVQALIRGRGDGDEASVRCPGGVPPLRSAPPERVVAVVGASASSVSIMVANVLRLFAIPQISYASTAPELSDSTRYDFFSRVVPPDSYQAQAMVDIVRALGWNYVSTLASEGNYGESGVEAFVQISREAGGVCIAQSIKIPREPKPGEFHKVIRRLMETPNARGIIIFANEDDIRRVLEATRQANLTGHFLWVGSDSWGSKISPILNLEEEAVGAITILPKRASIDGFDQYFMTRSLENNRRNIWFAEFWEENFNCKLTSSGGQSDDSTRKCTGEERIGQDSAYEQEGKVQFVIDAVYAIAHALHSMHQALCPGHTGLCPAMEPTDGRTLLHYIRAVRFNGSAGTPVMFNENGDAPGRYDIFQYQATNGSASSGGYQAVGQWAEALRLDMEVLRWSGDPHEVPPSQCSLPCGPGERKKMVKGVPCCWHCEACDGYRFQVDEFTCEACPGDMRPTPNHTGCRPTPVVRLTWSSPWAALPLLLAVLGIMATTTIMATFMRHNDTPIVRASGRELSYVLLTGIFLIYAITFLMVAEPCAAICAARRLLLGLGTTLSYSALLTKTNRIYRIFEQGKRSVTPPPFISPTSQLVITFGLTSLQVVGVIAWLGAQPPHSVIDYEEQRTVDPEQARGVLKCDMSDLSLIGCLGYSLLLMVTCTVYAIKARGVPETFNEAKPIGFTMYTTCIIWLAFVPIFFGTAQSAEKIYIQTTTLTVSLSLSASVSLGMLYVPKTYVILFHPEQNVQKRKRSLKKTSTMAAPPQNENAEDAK

EC50 [1] | pIC50 [2] | pEC50 [4] | IC50 [6] | EC50 [7] | pEC50 [8] | SMILES | further results
Not Active | 3.57 | – | – | – | – | CC(N)(C(=O)O)c1ccc(C(=O)O)cc1 (configuration not stated) | pIC50 [3]: 3.54
Not Active | – | 6.32 | – | – | – | N[C@@]1(C(=O)O)CN[C@@H](C(=O)O)C1 | pEC50 [5]: 5.77
Not Active | 4.17 | – | – | – | – | CC(N)(C(=O)O)C1CC1C(=O)O (configuration not stated) | –
Not Active | – | 3.02 | Not Active | Not Active | – | Cl.Cl.N[C@]1(C(=O)O)C[C@H](C(=O)O)N(Cc2cccc(O)c2)C1 | –
– | 4.68 | – | – | – | 4.66 | N[C@]1(C(=O)O)C[C@H](C(=O)O)N(C(C(=O)O)c2ccccc2)C1 (some centres not stated) | –
Not Active | 4.64 | – | – | – | – | Cl.Cl.N[C@]1(C(=O)O)C[C@H](C(=O)O)N(Cc2ccccc2C#Cc2ccccc2)C1 | –
– | 4.03 | – | – | – | 4.00 | N[C@]1(C(=O)O)C[C@H](C(=O)O)N(Cc2cccc([N+](=O)[O-])c2)C1 | –
– | – | – | Not Active | Not Active | 4.24 | Cl.Cl.N[C@]1(C(=O)O)C[C@H](C(=O)O)N(Cc2ccc(C(=O)O)cc2)C1 | pEC50 [9]: 5.33
– | 4.57 | 5.21 | – | – | – | N[C@]1(C(=O)O)C[C@H](C(=O)O)N(Cc2ccccc2O)C1 | pEC50 [10]: 4.06
Not Active | – | – | Not Active | Not Active | – | Cl.Cl.Cl.Nc1ccc(CN2C[C@@](N)(C(=O)O)C[C@@H]2C(=O)O)cc1 | pEC50 [9]: 5.64
Not Active | – | 4.46 | Not Active | Not Active | – | Cl.Cl.Cl.Nc1ccccc1CN1C[C@@](N)(C(=O)O)C[C@@H]1C(=O)O | –
– | 3.72 | – | – | – | 3.49 | COc1ccc(CN2C[C@@](N)(C(=O)O)C[C@@H]2C(=O)O)cc1 | –
– | – | 4.62 | – | – | 4.13 | N[C@]1(C(=O)O)C[C@H](C(=O)O)N(Cc2ccc(O)cc2)C1 | pEC50 [11]: 5.12
Not Active | – | 4.43 | – | – | – | Cl.Cl.Cl.N[C@]1(C(=O)O)C[C@H](C(=O)O)N(Cc2ccccn2)C1 | pEC50 [5]: 4.43
– | – | – | Not Active | Not Active | 3.68 | Cl.Cl.N[C@]1(C(=O)O)C[C@H](C(=O)O)N(Cc2cc([N+](=O)[O-])cc([N+](=O)[O-])c2)C1 | IC50 [12]: Not Active; EC50 [13]: Not Active
Not Active | – | – | Not Active | Not Active | – | Cl.Cl.N[C@]1(C(=O)O)C[C@H](C(=O)O)N(CC(=O)O)C1 | pEC50 [9]: 6.21
– | – | 5.40 | – | – | 3.96 | N[C@]1(C(=O)O)C[C@H](C(=O)O)N(Cc2ccccc2[N+](=O)[O-])C1 | pEC50 [5]: 5.17
Not Active | – | 4.48 | Not Active | Not Active | – | Cl.Cl.N[C@]1(C(=O)O)C[C@H](C(=O)O)N(Cc2ccccc2C(=O)O)C1 | –
Not Active | – | 3.80 | Not Active | Not Active | – | Cl.Cl.N[C@]1(C(=O)O)C[C@H](C(=O)O)N(Cc2ccc([N+](=O)[O-])cc2)C1 | –
– | – | – | – | – | 3.51 | N[C@]1(C(=O)O)C[C@H](C(=O)O)N(Cc2ccccc2Br)C1 | –
– | – | – | Not Active | Not Active | 4.24 | Cl.Cl.N[C@]1(C(=O)O)C[C@H](C(=O)O)N(Cc2cccc(C(=O)O)c2)C1 | IC50 [12]: Not Active; EC50 [13]: Not Active
